Test results as given in ChEMBL document CHEMBL1135644, “Effect of spermine conjugation on the cytotoxicity and cellular transport of acridine” (J Med Chem, 2002).

Tests used:
CHO [1] = test: Cellular uptake of conjugates in CHO cells at a concentration of 0.5 uM (+/-15% SEM); assay type: functional, cell-based; settings: Cricetulus griseus
Procedure, shortened: (§1)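 Conjugates added 24 h after seeding (1 × 10^5 cells/mL, RPMI 1640 with 10% FCS and 2 mM aminoguanidine; proline added for CHO-MG) and left for 24 h. Cells were washed in 0.14 M NaCl, sonicated in 0.2 N HClO4/2 M NaCl and held 16 h at 4 °C. Conjugate in the supernatant was measured by fluorimetry against standards and expressed per mg protein (Folin). Mean of three determinations (±15%).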

CHO-MG [2] = test: In vitro 50% cell growth inhibition by the compound in CHO-MG cells; assay type: functional, cell-based; settings: Cricetulus griseus
Procedure, shortened: (§2)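 CHO or CHO-MG cells were trypsinized and plated singly at 2 × 10^3 cells/mL in RPMI 1640/10% FCS with 2 mM aminoguanidine (proline for CHO-MG). Conjugates were added after overnight incubation, with 48 h exposure. Growth was read by MTT formazan absorbance at 540 nm relative to untreated controls. The value is the concentration giving 25% or 50% growth inhibition.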

CHO-MG [3] = test: Cellular uptake of conjugates in CHO-MG cells at a concentration of 0.5 uM (+/-15% SEM); assay type: functional, cell-based; settings: Cricetulus griseus; procedure, shortened: as §1
L1210 [4] = test: In vitro 50% cell growth inhibition by the compound in L1210 cells; assay type: functional, cell-based; settings: Mus musculus
Procedure, shortened: (§3)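 L1210 cells were seeded at 5 × 10^4 cells/mL with conjugate added at seeding, in medium with 2 mM aminoguanidine, for 48 h exposure. Growth was measured by MTT absorbance at 540 nm relative to untreated controls.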

L1210 [5] = test: In vitro 50% cell growth inhibition by the compound in L1210 cells with 5 mM DFMO addition; assay type: functional, cell-based; settings: Mus musculus
Procedure, shortened: (§4)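 L1210 cells were seeded at 5 × 10^4 cells/mL, and conjugate plus 5 mM DFMO were added at seeding with 2 mM aminoguanidine present. After 48 h, growth was read by MTT at 540 nm relative to DFMO-only controls.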

L1210 [6] = test: In vitro 25% cell growth inhibition by the compound in L1210 cells; assay type: functional; settings: Mus musculus; procedure, shortened: as §3
L1210 [7] = test: In vitro 25% cell growth inhibition by the compound in L1210 cells with 5 mM DFMO addition; assay type: functional; settings: Mus musculus; procedure, shortened: as §4
L1210 [8] = test: Inhibition of [14C]SPD uptake by the compound in 5 min initial rate transport assay in L1210 cells; assay type: functional, cell-based, Mus musculus
L1210 [9] = test: Cellular uptake of conjugates in L1210 cells (control) at a concentration of 2 uM (+/-15% SEM); assay type: functional, cell-based; settings: Mus musculus
Procedure, shortened: (§5)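 L1210 cells were seeded at 2 × 10^5 cells/mL with conjugate added at seeding, in medium containing 2 mM aminoguanidine, and cultured 24 h. Washed cells were extracted in 0.2 N HClO4/2 M NaCl for 16 h at 4 °C. Intracellular conjugate was quantified by fluorimetry and expressed as nmol/mg protein. Mean of three determinations (±15%).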

L1210 [10] = test: Cellular uptake of conjugates in L1210 cells pretreated with 5 mM DFMO at a concentration of 2 uM (+/-15% SEM); assay type: functional, cell-based; settings: Mus musculus
Procedure, shortened: (§6)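 L1210 cells were seeded at 10^5 cells/mL in medium with 5 mM DFMO, and conjugates were added 24 h later. Cells were harvested after a further 24 h, extracted in 0.2 N HClO4/2 M NaCl and assayed by fluorimetry, expressed per mg protein. Mean of three determinations (±15%).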

Nucleic Acid = test: Drug concentration required to produce 50% inhibition of fluorescence bound ethidium to CT-DNA (1.26:1) (+/-SEM 5%); assay type: functional; settings: Bos taurus
Procedure, shortened: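 Ethidium displacement: 1 μM CT-DNA with 1.26 μM ethidium bromide; conjugate stock added serially. Fluorescence was read at excitation 546 nm and emission 595 nm. The value is the conjugate concentration cutting DNA-bound ethidium fluorescence by 50%. Mean of three determinations (±5%).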

[11] = Ratio of cellular uptake in CHO cells to that of CHO-MG cells.; assay type: functional
CHO [12] = test: In vitro 50% cell growth inhibition by the compound in CHO cells; assay type: functional, cell-based; settings: Cricetulus griseus; procedure, shortened: as §2
CHO [13] = test: Cellular uptake of conjugates in CHO cells at a concentration of 10 uM (+/-15% SEM); assay type: functional, cell-based; settings: Cricetulus griseus; procedure, shortened: as §1
CHO [14] = test: Cellular uptake of conjugates in CHO cells at a concentration of 2 uM (+/-15% SEM); assay type: functional, cell-based; settings: Cricetulus griseus; procedure, shortened: as §1
CHO-MG [15] = test: In vitro 25% cell growth inhibition by the compound in CHO-MG cells; assay type: functional, Cricetulus griseus; procedure, shortened: as §2
CHO-MG [16] = test: In vitro 25% cell growth inhibition by the compound in CHO-MG cells with 5 mM DFMO addition; assay type: functional; settings: Cricetulus griseus
Procedure, shortened: (§7)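 CHO or CHO-MG cells were plated at 2 × 10^3 cells/mL and incubated overnight. Conjugates and 5 mM DFMO were then added together, with 2 mM aminoguanidine present, for 48 h. MTT absorbance at 540 nm was expressed relative to DFMO-treated controls. The value is the concentration inhibiting growth 25% or 50%.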

CHO-MG [17] = test: In vitro 50% cell growth inhibition by the compound in CHO-MG cells with 5 mM DFMO addition; assay type: functional, cell-based; settings: Cricetulus griseus; procedure, shortened: as §7
CHO-MG [18] = test: Cellular uptake of conjugates in CHO-MG cells at a concentration of 10 uM (+/-15% SEM); assay type: functional, cell-based; settings: Cricetulus griseus; procedure, shortened: as §1
CHO-MG [19] = test: Cellular uptake of conjugates in CHO-MG cells at a concentration of 2 uM (+/-15% SEM); assay type: functional, cell-based; settings: Cricetulus griseus; procedure, shortened: as §1
CHO [20] = test: In vitro 50% cell growth inhibition by the co mpound in CHO cells with 5 mM DFMO addition; assay type: functional, cell-based; settings: Cricetulus griseus; procedure, shortened: as §7
CHO [21] = test: In vitro 25% cell growth inhibition by the compound in CHO cells; assay type: functional; settings: Cricetulus griseus; procedure, shortened: as §2
CHO [22] = test: In vitro 25% cell growth inhibition by the compound in CHO cells with 5 mM DFMO addition; assay type: functional; settings: Cricetulus griseus; procedure, shortened: as §7
L1210 [23] = test: Cellular uptake of conjugates in L1210 cells (control) at a concentration of 0.5 uM (+/-15% SEM); assay type: functional, cell-based; settings: Mus musculus; procedure, shortened: as §5
L1210 [24] = test: Cellular uptake of conjugates in L1210 cells (control) at a concentration of 10 uM (+/-15% SEM); assay type: functional, cell-based; settings: Mus musculus; procedure, shortened: as §5
L1210 [25] = test: Cellular uptake of conjugates in L1210 cells in presence of 500 uM SPD at a concentration of 0.5 uM (+/-15% SEM); assay type: functional, cell-based; settings: Mus musculus
Procedure, shortened: (§8)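 Same as the L1210 uptake assay: seeded at 2 × 10^5 cells/mL, conjugate plus 500 μM spermidine added together at seeding, 24 h exposure. Extraction in HClO4/NaCl, fluorimetric quantitation, normalized to protein. Mean of three determinations (±15%).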

L1210 [26] = test: Cellular uptake of conjugates in L1210 cells in presence of 500 uM SPD at a concentration of 10 uM (+/-15% SEM); assay type: functional, cell-based; settings: Mus musculus; procedure, shortened: as §8
L1210 [27] = test: Cellular uptake of conjugates in L1210 cells in presence of 500 uM SPD at a concentration of 2 uM (+/-15% SEM); assay type: functional, cell-based; settings: Mus musculus; procedure, shortened: as §8
L1210 [28] = test: Cellular uptake of conjugates in L1210 cells pretreated with 5 mM DFMO at a concentration of 0.5 uM (+/-15% SEM); assay type: functional, cell-based; settings: Mus musculus; procedure, shortened: as §6
L1210 [29] = test: Cellular uptake of conjugates in L1210 cells pretreated with 5 mM DFMO at a concentration of 10 uM (+/-15% SEM); assay type: functional, cell-based; settings: Mus musculus; procedure, shortened: as §6
[30] = Ratio of cellular uptake in CHO cells to that of CHO-MG cells 2 uM; assay type: functional
[31] = Ratio of cellular uptake in CHO cells to that of CHO-MG cells at 10 uM; assay type: functional
L1210 [32] = test: Cellular uptake of conjugates in L1210 cells (control) at a concentration of 1 uM (+/-15% SEM); assay type: functional, cell-based; settings: Mus musculus; procedure, shortened: as §5
L1210 [33] = test: Cellular uptake of conjugates in L1210 cells in presence of 500 uM SPD at a concentration of 1 uM (+/-15% SEM); assay type: functional, cell-based; settings: Mus musculus; procedure, shortened: as §8
L1210 [34] = test: Cellular uptake of conjugates in L1210 cells pretreated with 5 mM DFMO at a concentration of 1 uM (+/-15% SEM); assay type: functional, cell-based; settings: Mus musculus; procedure, shortened: as §6

SMILES	Uptake (nM (mg of protein)-1) (CHO [1])	IC50 (CHO-MG [2])	Uptake (nM (mg of protein)-1) (CHO-MG [3])	IC50 (L1210 [4])	IC50 (L1210 [5])	IC25 (L1210 [6])	IC25 (L1210 [7])	Ki (L1210 [8])	Uptake (nM (mg of protein)-1) (L1210 [9])	Uptake (nM (mg of protein)-1) (L1210 [10])	Concentration for 50% ethidium displacement from DNA (C50) (Nucleic Acid)	Ratio [11]	IC50 (CHO [12])	IC25 (CHO-MG [16])	IC50 (CHO-MG [17])	IC50 (CHO [20])	IC25 (CHO [21])	IC25 (CHO [22])	Uptake (nM (mg of protein)-1) (L1210 [23])	Uptake (nM (mg of protein)-1) (L1210 [25])	also measured
Cl.NCCCNCCCCNCCCNCCCCCNc1c2ccccc2nc2ccccc12	0.21	4 µM	0.061	1.4 µM	0.7 µM	0.4 µM	0.2 µM	0.135 µM	0.51	1.06	110 nM	3.4	1 µM	–	–	–	–	–	–	–	–
Cl.NCCCNCCCCNCCCNCCCCCNC(=O)c1c2ccccc2nc2ccccc12	–	31 µM	–	41 µM	6.6 µM	22 µM	0.1 µM	0.097 µM	0.064	0.217	120 nM	–	25 µM	6 µM	23 µM	2 µM	10.8 µM	0.025 µM	0.033	0.016	Uptake (nM (mg of protein)-1) (CHO [13]): 0.125; Uptake (nM (mg of protein)-1) (CHO [14]): 0.034; IC25 (CHO-MG [15]): 10.5 µM; Uptake (nM (mg of protein)-1) (CHO-MG [18]): 0.112; Uptake (nM (mg of protein)-1) (CHO-MG [19]): 0.032; Uptake (nM (mg of protein)-1) (L1210 [24]): 0.279; Uptake (nM (mg of protein)-1) (L1210 [26]): 0.262; Uptake (nM (mg of protein)-1) (L1210 [27]): 0.049; Uptake (nM (mg of protein)-1) (L1210 [28]): 0.113; Uptake (nM (mg of protein)-1) (L1210 [29]): 0.631; Ratio [30]: 1.1; Ratio [31]: 1.1
NCCCNCCCCNCCCN	–	–	–	–	–	–	–	–	–	–	–	–	–	–	–	–	–	–	–	–	CC50 (Nucleic Acid): 6.8 µM
Cl.NCCCNCCCCNCCCNCCCNc1c2ccccc2nc2ccccc12	0.167	6.1 µM	0.054	2.8 µM	0.9 µM	1.4 µM	0.14 µM	0.129 µM	0.717	1.58	110 nM	3.1	2.3 µM	2.5 µM	7.3 µM	1.3 µM	0.9 µM	0.32 µM	0.186	0.053	IC25 (CHO-MG [15]; Cricetulus griseus, CHO-MG, read-out: IC25): 1.8 µM; Uptake (nM (mg of protein)-1) (L1210 [32]): 0.307; Uptake (nM (mg of protein)-1) (L1210 [33]): 0.188; Uptake (nM (mg of protein)-1) (L1210 [27]): 0.553; Uptake (nM (mg of protein)-1) (L1210 [28]): 0.496; Uptake (nM (mg of protein)-1) (L1210 [34]): 0.728
